Screens as filed in PubChem.
Hits are enriched below; roughly 2.5% of the tested compounds scored in any of these assays.
GSTO1 inh = counter-screen for RBBP9 inhibitors: inhibitors of human GSTO1 | P78417 | inhibition, % at 5.96 µM | AID 1974 | recombinant GSTO1, activity-based probe fluorescence polarization | actives 1.1% (n = 300,000);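 active means inhibition above the campaign mean inhibition plus 3 SD, cut at about 35% in these data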;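 further: 0% = GSTO1-1 with DMSO and 100% = wells lacking GSTO1-1 enzyme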
Target sequence (P78417 whole entry, looked up): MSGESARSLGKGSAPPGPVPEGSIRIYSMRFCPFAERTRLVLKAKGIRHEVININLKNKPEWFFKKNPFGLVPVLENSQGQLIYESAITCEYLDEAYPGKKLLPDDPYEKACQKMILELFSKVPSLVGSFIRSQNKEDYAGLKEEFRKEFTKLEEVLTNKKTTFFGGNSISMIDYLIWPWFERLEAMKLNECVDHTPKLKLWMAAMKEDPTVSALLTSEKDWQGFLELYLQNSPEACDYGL
PAD4 inh = blocks human protein arginine deiminase 4; recombinant PAD4, RCA probe fluorescence polarization; Q9UM07; actives 0.41% (n = 330,000); inhibition, % at 6.36 µM; AID 485272;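 active means percent inhibition above a cutoff equal to the mean of all tested compounds plus 3 SD, cut at about 15% in these data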;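 further: 0% = PAD4 with RCA probe and DMSO and 100% = probe without PAD4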
E coli Lon inh = inhibitors of E. coli Lon protease; P0A9M0; purified E. coli Lon protease, fluorescence polarization; inhibition, % at 7.94 µM; actives 0.42% (n = 360,000); in the data active means inhibition above about 13%, passing the limit was not always enough;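 further: 0% = enzyme with probe and DMSO and 100% = no enzyme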
PRMT1 inh = blocks human protein arginine methyltransferase 1; Q99873; recombinant PRMT1, activity-based probe fluorescence polarization; actives 1.3% (n = 370,000); inhibition, % at 2.79 µM;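 active means inhibition above about 21% made by adding two undisclosed values, limit read from the data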
Target sequence (Q99873 whole entry, looked up): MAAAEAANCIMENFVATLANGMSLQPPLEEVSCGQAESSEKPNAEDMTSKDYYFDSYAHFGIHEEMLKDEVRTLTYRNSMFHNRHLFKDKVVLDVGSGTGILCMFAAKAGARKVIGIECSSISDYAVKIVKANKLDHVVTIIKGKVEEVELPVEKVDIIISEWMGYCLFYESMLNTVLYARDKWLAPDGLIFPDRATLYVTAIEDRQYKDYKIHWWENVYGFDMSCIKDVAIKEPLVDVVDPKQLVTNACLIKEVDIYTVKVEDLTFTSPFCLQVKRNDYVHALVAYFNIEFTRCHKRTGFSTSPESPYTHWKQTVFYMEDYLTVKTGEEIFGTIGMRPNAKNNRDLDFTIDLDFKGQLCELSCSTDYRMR
TDP2 absorb = blocks human TDP2 phosphodiesterase activity | recombinant TDP2, T5PNP hydrolysis, p-nitrophenol absorbance 415 nm | inhibition, % at 12.8 µM | AID 720702 | actives 0.34% (n = 370,000);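 active means inhibition above the mean of all tested compounds plus 3 SD, set per campaign, cut at about 25% in these data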;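 further: 0% = DMSO with enzyme and 100% = buffer with substrate but no TDP2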
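Read-out basis: percent inhibition. System: recombinant human TDP2. Buffer or medium: Mg2+-containing Tris-HCl buffer, pH 7.5. Repeats: single replicate. Timing: reaction 2 h, 37 °C. Benchmarks: high control without enzyme, low control DMSO plus TDP2. Probe or stimulus: 5 mM T5PNP. Doses: 12.8 µM only. Measured by: epi absorbance of p-nitrophenol freed from T5PNP by hydrolysis.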
PRMT1 inh conf = confirmation of human PRMT1 inhibitors | shares compounds with PRMT1 inh | recombinant His-PRMT1, activity-based probe fluorescence polarization | inhibition, % at 2.79 µM | actives 42% (n = 3,300) | AID 687036;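 active means mean inhibition across replicates above the hit cutoff derived for the earlier primary screen, cut at about 22% in these data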
* marks the source's active call; other numbers are inactive results; . = not tested or not shown.

SMILES	GSTO1 inh	PAD4 inh	E coli Lon inh	PRMT1 inh	TDP2 absorb	PRMT1 inh conf
CCOc1ccc(N2C(=O)CC(NCc3ccc(F)cc3)C2=O)cc1 (centres undefined)	14.4	4.5	-3.5	54.8*	2.4	2.1
COc1ccc(N(CC(O)CN2CCOCC2)S(=O)(=O)c2ccc(C)cc2)cc1 (centres undefined)	7.5	1.4	5.8	-1.8	-1.5	.
CC(/C=C1\SC(=S)N(NC(=O)c2ccccc2C)C1=O)=C\c1ccccc1	-7.0	-15.0	-18.9	-2.3	11.6	.
S=C(Nc1ccc(Cl)c(Cl)c1)N1CCCC1	-1.8	4.8	4.7	2.4	10.0	.
CCOC(=O)c1c(-c2ccc(C)o2)csc1NC(=S)NC(=O)c1cccs1	-4.4	4.4	-0.4	0.6	9.9	.
COc1cc(/C=N/n2nnnc2N)ccc1OC(C)=O	.	.	-8.3	2.2	-2.2	.
CC[n+]1c(/C=C(\C)SC)sc2ccccc21	-4.4	-3.3	8.3	34.5*	-8.5	13.1
COc1cc(C(=O)OCc2ccccc2C#N)ccc1OCC(=O)N1CCOCC1	.	-4.5	7.0	4.4	4.6	.
O=C(CSc1nc(NS(=O)(=O)c2ccccc2)cc(=O)[nH]1)Nc1ccccc1Cl	.	.	-4.0	28.5*	-6.6	16.0
COc1cccc(C(=O)CN2C(=O)C(C)(C)Oc3ccc(C(=O)N4CCCCCC4)cc32)c1	2.7	2.5	4.8	1.0	-6.6	.
COC(=O)C1=C(O)/C(=C\c2ccc(CNC(=O)C(=O)Nc3ccc(C)c(C)c3)o2)N=C1C	13.3	-4.5	-23.7	45.3*	-2.5	7.0
CCc1c(O)nc(SCC(=O)Nc2ccccc2)n(-c2ccccc2C)c1=O	.	.	-11.4	36.4*	8.1	20.2
N#CCc1c(C#N)c(N)nc(N2CCCC(O)C2)c1C#N (centres undefined)	-0.8	-2.5	5.2	31.3*	-0.6	3.4
O=C(NC1CCCC1)c1cccc(Oc2ccccc2)c1	3.1	8.7	12.2	-0.5	-4.1	.
N#Cc1cccc(OC[C@@H](O)CN2CCC(C(O)(c3ccccc3)c3ccccc3)CC2)c1	.	.	.	-0.1	-10.0	.
O=C(Cc1ccc(Cl)cc1)NCCc1c[nH]c2ccccc12	8.6	2.9	-3.8	-0.6	5.6	.
COC(=O)[C@]12C[C@H](CC(=O)NCCC(C)C)C(=O)N(Cc3cccc4ccccc34)C1=C[C@H](C1CCCC1)O[C@@H]2C	.	.	.	1.6	-5.2	.
Cc1ccc(/C=C2\Sc3ccccc3C2=O)s1	-9.3	-9.5	-30.6	0.6	1.5	.
O=C(CSc1nnc(COc2ccc(Cl)cc2)o1)NC1CC2CCC1C2 (centres undefined)	4.5	0.5	3.5	3.3	-2.3	.
O=C(Nc1ccc(Cl)cc1)C(Cl)C(=O)c1ccccc1 (centres undefined)	-6.9	2.0	14.3	77.5*	-0.2	78.4*
C[C@H]1[C@@H](C(=O)N2CCCC2)Cc2nc3ccccc3nc2C[C@@H]1c1ccccc1	.	.	.	1.4	6.2	.
O=C(Nc1ccccc1N1CCCC1)c1ccc([N+](=O)[O-])o1	16.2	-8.6	-12.7	-0.4	-2.8	.
COc1ccc(-c2noc(C3CCCN(C(=O)Nc4cc(C)cc(C)c4)C3)n2)cc1 (centres undefined)	.	.	.	-2.9	-9.1	.
O=C1CCC(=O)N1c1nc2n(n1)C(c1ccccc1)C=C(c1ccc(Br)cc1)N2 (centres undefined)	1.4	-2.8	5.4	8.8	10.8	.
O=S1(=O)CC2c3ccccc3CN2CN1Cc1ccc(F)cc1 (centres undefined)	.	.	.	6.2	5.4	.
SMILES	GSTO1 inh	PAD4 inh	E coli Lon inh	PRMT1 inh	TDP2 absorb	PRMT1 inh conf
Oc1cccc(Nc2c3ccccc3nc3ccccc23)c1	13.0	-12.7	15.8	6.8	7.2	.
O=C(NC(Cc1c[nH]c2ccccc12)C(=O)OCC(=O)c1cccc2ccccc12)c1cccs1 (centres undefined)	-2.0	1.9	-11.7	50.3*	1.8	-0.7
Cc1cccc(NC(=S)NCC23C=CC(O2)C2C(=O)N(c4ccc(Cl)cc4)C(=O)C23)c1 (centres undefined)	1.7	-0.7	7.2	77.8*	-4.0	31.0*
Cc1ccc(C2=NN=C(NC(=O)C(F)(F)F)SC2)cc1	.	.	-2.8	57.6*	3.7	60.9*
COc1ccc(C2=CC(c3sccc3C)n3nnnc3N2)cc1 (centres undefined)	10.1	1.2	0.5	2.5	5.3	.
COC(=O)[C@]12C[C@H](CC(=O)NCCCCc3ccccc3)C(=O)N(Cc3ccc(Cl)cc3Cl)C1=C[C@H](COCc1ccccc1)O[C@@H]2C	.	.	.	4.2	-5.2	.
O=C(CSc1nc2ccccc2c(=O)[nH]1)c1ccc(O)cc1O	.	.	4.4	2.6	1.6	.
COc1ccc(OC)c(S(=O)(=O)Nc2cccc3ccccc23)c1	-2.3	3.0	-0.6	-2.7	0.8	.
CCOc1ccc(CC(=O)NCc2ccc3c(c2)cc(C)n3C)cc1	8.8	-0.3	-2.5	2.5	-10.7	.
Cc1cc(NS(=O)(=O)c2ccc(NC(=O)CSc3nnc(-c4ccncc4)n3Cc3ccco3)cc2)nc(C)n1	.	.	.	32.8*	-1.7	-1.1
CO[C@@]1(NC(=O)C2SC(=C(C(N)=O)C(=O)O)S2)C(=O)N2C(C(=O)O)=C(CSc3nnnn3C)CS[C@@H]21 (some centres undefined)	0.8	3.2	-4.2	37.4*	9.3	19.0
COc1ccc2sc(SCCCS(=O)(=O)O)[n+](CCCS(=O)(=O)[O-])c2c1	-4.0	-1.1	5.8	58.0*	5.2	59.0*
Nc1nc(-c2cc(O)ccc2[N+](=O)[O-])cc(-c2ccccc2)c1[N+](=O)[O-]	.	.	-7.0	27.4*	-0.3	17.7
CC1(C)Cc2c(c(N3CCOCC3)nc3sc(C(=O)Nc4cccc(Cl)c4)c(N)c23)CO1	2.6	2.3	-1.6	8.2	2.6	.
COC(=O)c1ccc2nc(-c3ccco3)c(Cc3cccc(Cl)c3)n2c1	.	.	2.5	25.1*	13.2	7.8
COc1cccc(C(=O)CSc2nnc(-c3cc(OC)c(OC)c(OC)c3)o2)c1	11.3	-5.0	-4.7	-4.2	-7.6	.
CCC(C)c1c(O)nc(SCC(=O)c2ccccc2)[nH]c1=O (centres undefined)	4.7	3.0	2.6	52.2*	6.1	52.2*
CCOC(=O)c1c(C)nsc1NCc1ccccc1	7.1	2.0	2.7	27.5*	-5.1	2.4
CCOC(=O)Cn1cc(CN2C(C(=O)OC)CN(Cc3ccccc3)CCS2(=O)=O)nn1 (centres undefined)	.	.	.	-4.0	0.3	.
COc1ccc(CC(=O)n2[nH]c(=O)ccc2=O)cc1OC	14.8	3.1	2.1	74.8*	-2.6	96.0*
Oc1cc2ccccc2cc1-c1n[nH]c(=S)o1	14.0	0.4	-3.8	25.6*	-5.5	35.8*
CN1CCC23c4ccccc4NC1C21CCN(C)C3Nc2ccccc21	3.9	1.5	1.8	1.1	0.5	.
CC(=O)C1(C(=O)NCc2ccccc2)CC(c2ccccc2C(F)(F)F)=NO1 (centres undefined)	.	.	.	-1.4	-8.0	.
COc1ccc(C2c3cc(OC)c(OC)cc3CCN2C2CC(=O)N(c3ccccc3)C2=O)cc1OC (centres undefined)	1.7	-6.4	4.0	41.5*	-18.4	5.2
COc1ccc(C2SCCN2C(=S)Nc2cccc(C(F)(F)F)c2)cc1 (centres undefined)	-2.1	0.4	7.9	7.7	5.7	.
NC(=O)C1CCN(C(c2ccccc2F)c2nnnn2Cc2ccco2)CC1 (centres undefined)	10.6	1.3	0.8	5.9	-11.2	.
Cc1nn(C)cc1S(=O)(=O)N1CCN(Cc2ccccc2Cl)CC1	10.6	-2.8	-10.2	-1.0	14.0	.
Nc1c(C(=O)OCC(=O)Nc2ccccc2Br)[nH]c(=O)[nH]c1=O	.	-9.6	1.9	4.5	6.6	.
COC(=O)c1nn2c(C(F)(F)F)cc(-c3ccc(Br)o3)nc2c1Br	8.3	3.0	-4.4	29.8*	3.0	2.5
